ChEMBL document CHEMBL1145385, “Functional differences in epigenetic modulators-superiority of mercaptoacetamide-based histone deacetylase inhibitors relative to hydroxamates in cortical neuron neuroprotection studies” (J Med Chem, 2007)
The source made the active and inactive calls. The rule behind the calls is not given here.

Key:
[1] = molecular target: Histone deacetylase 1 (Homo sapiens, UniProt Q13547); assay: Inhibition of His-tagged HDAC1 expressed in Sf9 cells by fluorescence-based assay
[2] = molecular target: T1, Histone deacetylase 8 (Homo sapiens, UniProt Q9BY41); assay: Inhibition of His-tagged HDAC8 expressed in Sf9 cells by fluorescence-based assay
T1 sequence (Q9BY41 whole entry): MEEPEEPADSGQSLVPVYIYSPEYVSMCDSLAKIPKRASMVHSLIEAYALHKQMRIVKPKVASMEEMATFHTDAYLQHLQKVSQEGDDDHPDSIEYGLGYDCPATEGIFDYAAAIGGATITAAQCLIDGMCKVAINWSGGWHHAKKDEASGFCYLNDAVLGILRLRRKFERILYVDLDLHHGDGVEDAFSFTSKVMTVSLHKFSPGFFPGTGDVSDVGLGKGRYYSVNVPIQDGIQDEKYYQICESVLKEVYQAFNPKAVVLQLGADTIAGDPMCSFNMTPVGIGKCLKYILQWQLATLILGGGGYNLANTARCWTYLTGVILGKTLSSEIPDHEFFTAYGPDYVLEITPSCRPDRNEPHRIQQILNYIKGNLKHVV

[3] = molecular target: T2, Polyamine deacetylase HDAC10 (Homo sapiens, UniProt Q969S8); assay: Inhibition of His-tagged HDAC10 expressed in Sf9 cells by fluorescence-based assay
T2 sequence (Q969S8 whole entry): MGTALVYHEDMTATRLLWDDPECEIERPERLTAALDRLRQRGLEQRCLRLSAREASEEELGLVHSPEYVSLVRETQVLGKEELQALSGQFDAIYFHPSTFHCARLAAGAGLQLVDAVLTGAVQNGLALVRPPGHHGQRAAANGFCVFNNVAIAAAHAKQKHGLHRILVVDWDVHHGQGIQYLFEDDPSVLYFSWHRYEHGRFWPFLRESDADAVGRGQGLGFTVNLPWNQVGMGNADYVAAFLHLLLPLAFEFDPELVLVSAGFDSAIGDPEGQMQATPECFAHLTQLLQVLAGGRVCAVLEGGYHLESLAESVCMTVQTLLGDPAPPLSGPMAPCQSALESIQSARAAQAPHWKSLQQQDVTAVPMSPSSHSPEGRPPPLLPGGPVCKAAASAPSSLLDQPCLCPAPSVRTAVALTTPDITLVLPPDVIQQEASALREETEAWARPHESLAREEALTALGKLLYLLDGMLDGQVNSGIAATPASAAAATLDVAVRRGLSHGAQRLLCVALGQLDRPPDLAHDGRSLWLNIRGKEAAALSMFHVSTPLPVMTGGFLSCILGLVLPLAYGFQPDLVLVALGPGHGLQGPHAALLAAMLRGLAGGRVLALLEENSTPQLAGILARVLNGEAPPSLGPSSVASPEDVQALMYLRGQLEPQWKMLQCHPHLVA

[4] = molecular target: T3, Protein deacetylase HDAC6 (Homo sapiens, UniProt Q9UBN7); assay: Inhibition of His-tagged HDAC6 expressed in Sf9 cells by fluorescence-based assay
T3 sequence (Q9UBN7 whole entry): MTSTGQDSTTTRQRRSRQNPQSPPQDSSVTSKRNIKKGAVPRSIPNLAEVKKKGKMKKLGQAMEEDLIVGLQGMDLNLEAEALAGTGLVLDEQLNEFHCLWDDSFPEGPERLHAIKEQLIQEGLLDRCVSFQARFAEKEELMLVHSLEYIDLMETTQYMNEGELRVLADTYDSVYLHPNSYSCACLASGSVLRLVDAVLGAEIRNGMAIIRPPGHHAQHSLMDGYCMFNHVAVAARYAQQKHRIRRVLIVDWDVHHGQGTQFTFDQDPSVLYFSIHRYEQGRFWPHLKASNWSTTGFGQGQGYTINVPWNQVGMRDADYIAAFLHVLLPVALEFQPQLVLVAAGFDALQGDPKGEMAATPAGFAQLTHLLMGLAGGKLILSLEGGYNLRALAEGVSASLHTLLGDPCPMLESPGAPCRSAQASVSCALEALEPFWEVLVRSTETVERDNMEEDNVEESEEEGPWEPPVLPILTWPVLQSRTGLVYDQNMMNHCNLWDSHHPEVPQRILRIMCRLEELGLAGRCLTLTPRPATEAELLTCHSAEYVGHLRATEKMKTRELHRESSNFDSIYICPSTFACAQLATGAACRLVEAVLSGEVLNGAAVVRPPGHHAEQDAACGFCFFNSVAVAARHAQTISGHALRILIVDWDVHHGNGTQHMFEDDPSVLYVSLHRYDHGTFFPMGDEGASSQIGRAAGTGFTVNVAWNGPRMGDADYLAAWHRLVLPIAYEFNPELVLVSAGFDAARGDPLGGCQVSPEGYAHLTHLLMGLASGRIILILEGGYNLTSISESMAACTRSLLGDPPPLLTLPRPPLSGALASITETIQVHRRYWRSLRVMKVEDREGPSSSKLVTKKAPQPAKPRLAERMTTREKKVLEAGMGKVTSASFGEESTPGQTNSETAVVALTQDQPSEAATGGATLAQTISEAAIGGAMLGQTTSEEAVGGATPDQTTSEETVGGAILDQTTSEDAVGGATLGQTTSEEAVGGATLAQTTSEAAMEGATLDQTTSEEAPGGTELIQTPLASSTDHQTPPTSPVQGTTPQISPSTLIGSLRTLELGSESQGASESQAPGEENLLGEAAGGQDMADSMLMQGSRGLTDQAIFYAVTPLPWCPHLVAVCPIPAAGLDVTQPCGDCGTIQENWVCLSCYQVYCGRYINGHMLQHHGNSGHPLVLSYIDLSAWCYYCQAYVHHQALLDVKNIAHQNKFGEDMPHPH

[5] = molecular target: Histone deacetylase 2 (Homo sapiens, UniProt Q92769); assay: Inhibition of His-tagged HDAC2 expressed in Sf9 cells by fluorescence-based assay
[6] = system: neuronal; assay: Protection against HCA-induced oxidative stress Sprague-Dawley rat neuronal cells at 10 uM; type: functional, cell-based
Summary of the method: (§1)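 Cortical neurons from E17 Sprague-Dawley rat fetuses, used 24 h after plating, in MEM with 5.5 g/L glucose, 10% fetal calf serum, 2 mM L-glutamine, 100 µM cystine; 5 mM HCA (pH 7.5) added together with compound (10 µM unless stated); viability after 48 h by MTT and calcein-AM/ethidium homodimer-1 staining; mean ± SE of four replicates.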

[7] = system: Primary neuron; assay: Increase in histone H4 acetylation in Sprague-Dawley rat neurons at 50 uM after 8 hrs; type: functional
Summary of the method: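 Rat primary cortical neurons (fetal Sprague-Dawley, E17) treated 8 h; histones acid-extracted (0.4 N H2SO4) from nuclei, TCA-precipitated, run on 15% SDS gel; immunoblot with acetyl-H4 (1:1000) and total H4 (1:4000) antibodies, 3 h RT, HRP secondary 2 h, enhanced chemiluminescence detection.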

[8] = Toxicity against Sprague-Dawley rat neuronal cells at 50 uM; type: cell-based
[9] = system: neuronal; assay: Protection against HCA-induced oxidative stress in Sprague-Dawley rat neuronal cells by MTT assay; type: functional, cell-based; summary of the method: as §1

Histone deacetylase 2, sequence (Q92769 whole entry): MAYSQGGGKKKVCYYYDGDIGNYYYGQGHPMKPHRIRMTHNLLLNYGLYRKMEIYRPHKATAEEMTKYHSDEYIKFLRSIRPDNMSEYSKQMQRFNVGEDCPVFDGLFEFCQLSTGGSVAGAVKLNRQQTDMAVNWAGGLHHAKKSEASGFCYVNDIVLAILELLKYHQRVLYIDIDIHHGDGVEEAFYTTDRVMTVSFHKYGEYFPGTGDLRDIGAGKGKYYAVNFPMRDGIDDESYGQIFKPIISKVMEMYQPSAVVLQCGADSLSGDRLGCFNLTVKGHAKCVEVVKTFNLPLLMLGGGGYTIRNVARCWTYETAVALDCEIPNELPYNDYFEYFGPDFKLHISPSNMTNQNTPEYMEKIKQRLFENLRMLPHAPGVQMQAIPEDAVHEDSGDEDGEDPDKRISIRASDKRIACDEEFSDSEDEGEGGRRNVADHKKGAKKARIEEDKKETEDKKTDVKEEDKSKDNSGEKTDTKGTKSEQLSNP
Histone deacetylase 1, sequence (Q13547 whole entry): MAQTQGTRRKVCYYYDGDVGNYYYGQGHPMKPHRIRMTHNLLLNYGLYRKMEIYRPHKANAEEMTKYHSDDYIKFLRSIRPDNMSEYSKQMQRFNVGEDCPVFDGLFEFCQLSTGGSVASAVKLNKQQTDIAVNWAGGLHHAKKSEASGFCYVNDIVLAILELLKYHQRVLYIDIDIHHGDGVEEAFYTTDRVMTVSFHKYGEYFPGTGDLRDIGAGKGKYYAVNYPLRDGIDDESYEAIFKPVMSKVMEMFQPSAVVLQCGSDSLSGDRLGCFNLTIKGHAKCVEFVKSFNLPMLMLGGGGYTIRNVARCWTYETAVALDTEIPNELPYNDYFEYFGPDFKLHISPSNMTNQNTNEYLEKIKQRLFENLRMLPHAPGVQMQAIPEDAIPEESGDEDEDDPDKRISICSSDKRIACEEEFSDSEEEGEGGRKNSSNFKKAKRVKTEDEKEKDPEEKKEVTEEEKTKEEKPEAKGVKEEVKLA

Compound	IC50 [1]	IC50 [2]	IC50 [3]	IC50 [4]	IC50 [5]	Activity [6]	Activity [7]	Activity [8]	Activity [9]
CN(C)c1ccc(C(=O)NCCCCCNC(=O)CS)cc1	1080 nM	10200 nM	1540 nM	114 nM	–	–	–	–	–
CN(C)c1ccc(C(=O)NCCCCNC(=O)CS)cc1	11900 nM	> 30000 nM	29700 nM	620 nM	> 30000 nM	–	–	–	–
CN(C)c1ccc(C(=O)NCCCCCCNC(=O)CS)cc1	1430 nM	19100 nM	3430 nM	482 nM	4640 nM	Active	Active	–	–
O=C(CS)NCCCCCCNC(=O)Nc1ccccc1	10800 nM	13900 nM	> 30000 nM	2010 nM	> 30000 nM	–	inactive	Non-toxic	Dose-dependent effect
CN(C)c1ccc(NC(=O)NCCCCCCC(=O)NO)cc1	209 nM	1740 nM	176 nM	34.5 nM	647 nM	–	–	–	–
O=C(CCCCCCC(=O)Nc1nc(-c2cccc([N+](=O)[O-])c2)cs1)NO	8.5 nM	4090 nM	11.1 nM	3.7 nM	113 nM	–	–	–	–
CN(C)c1ccc(C(=O)NCCCNC(=O)CS)cc1	5260 nM	12300 nM	8780 nM	216 nM	> 30000 nM	–	inactive	Non-toxic	Dose-dependent effect
O=C(CS)NCCCCCC(=O)Nc1cccc2cccnc12	3220 nM	6120 nM	10700 nM	95.3 nM	7380 nM	Active	Active	–	–
O=C(CCCCCNC(=O)NC12CC3CC(CC(C3)C1)C2)NO	152 nM	3410 nM	173 nM	102 nM	1050 nM	–	–	–	–
N[C@@H](Cc1ccc(O)cc1)C(=O)Nc1ccccc1-c1ccc(NC(=O)CCCCCCC(=O)NO)cc1	36.9 nM	2060 nM	42.1 nM	9 nM	205 nM	–	–	–	–
CN(C)c1ccc(CNC(=O)NCCC(=O)NO)cc1	130 nM	1050 nM	178 nM	45.5 nM	492 nM	–	–	–	–
N[C@@H](Cc1c[nH]c2ccccc12)C(=O)Nc1ccccc1-c1ccc(NC(=O)CCCCCCC(=O)NO)cc1	26.7 nM	1720 nM	28.3 nM	5.4 nM	167 nM	–	–	–	–
